Screening data: PubChem BioAssay, The Scripps Research Institute Molecular Screening Center
SIAE primary = human SIAE inhibition, primary screen | SIAE FP-Rh probe binding, fluorescence polarization | 370,000 compounds, 0.69% hits | inhibition, % at 9.66 µM | AID 1053197;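 active = inhibition above a cutoff: mean of compounds within the control limits plus 3 SD of those, cut at about 17% in these data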;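 note: 0% = plate median of compound wells and 100% = probe without SIAE protein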
Target sequence (Q9HAT2 whole entry, looked up): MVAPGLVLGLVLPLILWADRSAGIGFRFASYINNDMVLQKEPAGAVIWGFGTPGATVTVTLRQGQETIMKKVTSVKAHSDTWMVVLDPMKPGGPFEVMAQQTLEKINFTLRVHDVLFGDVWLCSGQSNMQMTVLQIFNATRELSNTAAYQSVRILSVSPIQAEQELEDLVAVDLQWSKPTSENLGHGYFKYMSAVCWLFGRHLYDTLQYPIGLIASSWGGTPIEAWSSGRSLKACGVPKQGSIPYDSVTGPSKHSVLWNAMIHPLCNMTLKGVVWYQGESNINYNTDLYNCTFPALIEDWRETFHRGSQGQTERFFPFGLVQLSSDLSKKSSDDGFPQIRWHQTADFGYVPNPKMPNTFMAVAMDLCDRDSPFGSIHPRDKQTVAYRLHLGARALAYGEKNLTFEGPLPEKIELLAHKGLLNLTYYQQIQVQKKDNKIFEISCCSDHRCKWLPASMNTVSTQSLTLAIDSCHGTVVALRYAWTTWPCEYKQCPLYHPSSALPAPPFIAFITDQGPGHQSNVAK
HTRA1 inh = blocks human HTRA1 serine peptidase. recombinant HTRA1, FP-rhodamine activity-based probe, fluorescence polarization. inhibition, % at 5.96 µM. 340,000 compounds, 0.5% hits; in the data active = inhibition above about 36%;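 note: 0% = enzyme with DMSO and 100% = wells lacking enzyme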
mABHD4 FP = inhibits mouse alpha/beta hydrolase domain 4 | Q8VD66 | purified mABHD4, FP-Rh probe fluorescence polarization | inhibition, % at 8.92 µM | 370,000 compounds, 0.54% hits | AID 720543;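 active = inhibition exceeding the mean over every tested compound plus 3 SD, cut at about 30% in these data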;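 note: 0% = plate median of compound wells and 100% = S159A mutant with DMSO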
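Assay system: mouse ABHD4 enzyme, wild type / Also added: fluorescent activity-based probe FP-Rh / Doses: single nominal dose of 8.92 µM, 0.89% DMSO final / Timing: 45 min compound pre-incubation plus 60 min probe step, 25 °C / Signal: FP readout, ex 525 nm / em 598 nm / Control set: S159A mutant/DMSO as 100%, compound-well median as 0%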
DAGLB inhibitor = blocks human DAGLB lipase activity; HEK293T DAGLB membrane lysate, EnzChek fluorogenic substrate; inhibition, % at 5.17 µM; 340,000 compounds, 0.059% hits; in the data active = inhibition above about 34%;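 note: 0% = enzyme with vehicle and 100% = wells lacking enzyme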
TCR CD3 inh = blocks the human TCR-CD3 interaction | TAMRA-labeled TCR probe fluorescence, biochemical | inhibition, % at 9.4 µM | 360,000 compounds, 0.37% hits | AID 651800; in the data active = inhibition above about 19%;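 note: recombinant mutant TCR 2C K166C tagged with TAMRA read by polarization; 0% = receptor in buffer alone and 100% = receptor with positive control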
mABHD4 conf = ABHD4 (mouse) inhibition, FP confirmation | shares compounds with mABHD4 FP | purified mABHD4, FP-Rh probe fluorescence polarization | inhibition, % at 8.92 µM | 1,800 compounds, 55% hits | AID 720658;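 active = mean inhibition across replicates above the hit cutoff set in the primary screen, cut at about 30% in these data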;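 note: 0% = wild-type ABHD4 with DMSO and 100% = catalytically dead S159A mutant with DMSO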
Active calls of the source: *; / = not tested or not shown. Hits are enriched below; roughly 1.6% of the tested compounds scored in any of these assays.

SMILES | SIAE primary | HTRA1 inh | mABHD4 FP | DAGLB inhibitor | TCR CD3 inh | mABHD4 conf
O=C1Nc2cc(S(=O)(=O)N3CCCC3)ccc2N2CCCC12 (stereo not drawn) | -23 | -8 | -2 | 1 | 3 | /
c1ccc(N2CCN(c3nc4ccccc4n4cnnc34)CC2)cc1 | -5 | -4 | 1 | 1 | 3 | /
Cc1ccc2c(c1)Sc1c(ccc3ccccc13)N2 | 5 | 14 | 30* | 1 | -2 | 38*
Cc1cc2c(=Cc3ccc(N(C)C)cc3)c3ccccc3n2[n+]1C | -74 | -20 | -101 | 6 | -30 | /
CN(C)c1ccc(C(CNC(=O)c2ccccc2Br)c2c[nH]c3ccccc23)cc1 (stereo not drawn) | 4 | 13 | 4 | -1 | 2 | /
COc1ccc(NC(=O)c2ccc(S(=O)(=O)N(C)c3ccccc3)cc2)cc1S(=O)(=O)N1CCOCC1 | -34 | -15 | -13 | -3 | -7 | /
COc1cc(NC(=O)COC(=O)CC(NC(C)=O)c2ccccc2)cc(OC)c1 (stereo not drawn) | 4 | 5 | 0 | 1 | -5 | /
O=C(c1ccc(Cl)c(Cl)c1)N1CCC(Oc2cccnc2)CC1 | 5 | / | -1 | / | / | /
COCc1cc(N2CCN(C(=O)OC(C)(C)C)C[C@@H]2C)ccc1N1CC[C@@H](O)C1 | 15 | / | 32* | / | 12 | 25
O=C(NN=Cc1ccccc1O)C(=O)Nc1ccc(F)cc1 | -2 | / | 12 | / | 2 | /
COc1cc(/C=C/c2ccc3cccc(O)c3n2)c(Br)cc1O | 15 | 28 | 30* | 3 | -5 | 69*
CCc1cc2c(nc1CC)CCCN2S(=O)(=O)c1ccc(C)cc1 | -3 | / | -1 | / | 7 | /
CC(C)n1cnc2c(NCc3ccccc3)cc(Cc3ccc(F)cc3)cc21 | 7 | 11 | 31* | -6 | 4 | 21
CC(=O)Nc1cc(NC(C)=O)cc(C(=O)OCC(=O)c2ccc3c(c2)NC(=O)CO3)c1 | -4 | -3 | 46* | -2 | -2 | 7
COc1cccc(/C=C2/C(=O)NN(c3ccc(C)c(C)c3)C2=O)c1 | 11 | 3 | 35* | 11 | 5 | 13
CCCCN(C)c1c(C)nc2ccc(C(=O)Nc3cc(-c4ccccc4)ccc3OC)cn12 | 4 | / | 40* | / | 8 | 56*
C1=CC2c3ccccc3NC(c3ccncc3)C2C1 (stereo not drawn) | 10 | 33 | 50* | 4 | -4 | 64*
Cc1[nH]n(-c2ccccc2)c(=O)c1C(c1ccccc1[N+](=O)[O-])C(C#N)C#N (stereo not drawn) | 14 | 14 | 42* | 9 | 4 | 38*
Nc1ccc2nc(C3CCCCC3)[nH]c2c1 | 7 | 1 | 12 | -1 | 1 | /
COc1ccc(Nc2nc(NC(C)(C)C)nc(N3CCCC3)n2)c(OC)c1 | 14 | 6 | 34* | -7 | 0 | 48*
O=C(CSc1nnc(-c2cccs2)o1)c1cccc([N+](=O)[O-])c1 | -7 | / | -1 | / | / | /
CC1CCN(C2=C(NS(=O)(=O)c3ccc(Cl)cc3)C(=O)c3ccccc3C2=O)CC1 | 8 | 10 | 17 | 3 | 10 | /
COc1cccc(C2CC(c3ccc(NS(C)(=O)=O)cc3)=NN2C(=O)c2ccccc2)c1OC (stereo not drawn) | 6 | -10 | 44* | -1 | 1 | 55*
CC1CCN(CCCNS(=O)(=O)c2cc3c(cc2Br)CCN3C(=O)C2CC2)CC1 | 4 | / | 8 | / | / | /
COCC(=O)N1CCC(C(=O)NCC2COc3ccccc3O2)CC1 (stereo not drawn) | 1 | / | 6 | / | / | /
SMILES | SIAE primary | HTRA1 inh | mABHD4 FP | DAGLB inhibitor | TCR CD3 inh | mABHD4 conf
Cc1ccc(C(=O)COC(=O)C2CC3CCCC(C2)C3=O)cc1[N+](=O)[O-] (stereo not drawn) | -1 | -7 | 42* | -3 | -2 | 3
CC(C)CN1C(=O)C[C@]2(C(=O)N(C)c3ccc(NS(=O)(=O)C4CCCCC4)cc32)C1c1ccccc1 (stereo partly drawn) | 5 | / | 10 | / | / | /
Cc1cc(/C=C2/NC(=O)N(Cc3ccccc3F)C2=O)c(C)n1C | 2 | 13 | 7 | 7 | -2 | /
Cc1cc(N/N=C/c2cccc(Cl)c2)nc(NCc2ccccc2)n1 | 8 | -35 | 40* | -3 | -5 | 60*
COc1cccc(CN(C)C(=O)[C@@H](Cc2ccccc2)NC(=O)[C@H]2O[C@@H](n3ccc(=O)[nH]c3=O)[C@H](O)[C@@H]2O)c1 | -3 | / | -1 | / | 0 | /
CCOC(=O)/C=C/C(=O)OCc1csc(CC(=O)Nc2ccccc2C)n1 | -2 | -7 | 30* | 3 | 3 | 40*
CC(CN1CCN(Cc2ccccc2)CC1)c1ccccc1 (stereo not drawn) | 1 | -3 | 30* | -4 | -7 | 6
C/C(=N\NC(=O)c1ccccc1O)c1cccc(NC(=O)c2ccccc2)c1 | 6 | 20 | 4 | 0 | 7 | /
O=C(COC(=O)c1cc(S(=O)(=O)N2CCCC2)ccc1O)Nc1ccc(SC(F)F)cc1 | -20 | -23 | 31* | -6 | 2 | 17
C/C(=N\Nc1nc2ccccc2[nH]1)c1ccccn1 | 4 | 27 | 36* | -1 | -1 | 21
N=C1S/C(=C\c2ccco2)C(=O)N1c1nccs1 | 2 | 17 | 16 | 4 | -6 | /
CCN(CC)c1ccc(/C=N/Nc2nc3ccccc3[nH]2)cc1 | 17 | 35 | 30* | 13 | 0 | 47*
COC(=O)[C@@]12CCCCC3=C1N(CCC3)C(=O)[C@H]2CC(=O)NCCC(C)C | 2 | / | 0 | / | / | /
COc1ccc(NC(=O)CSc2nnc(-c3n[nH]c4c3CCC4)n2N)cc1OC | 0 | / | 4 | / | / | /
CC(/C=N/Nc1nc2ccccc2[nH]1)=C\c1ccccc1 | 11 | 13 | 42* | 0 | -3 | 44*
C(=NNc1ccc2ccccc2n1)c1ccccn1 | 7 | / | 44* | / | -5 | 12
O=S1(=O)CC2c3ccccc3CCN2CN1CCc1ccccc1 (stereo not drawn) | 7 | / | 1 | / | / | /
CC1(C)Oc2ccc(C(=O)N3CCCC3)cc2NC1=O | 0 | / | 2 | / | / | /
O=Cc1cc(OCc2ccccc2)ccc1[B-](F)(F)F | 8 | 0 | 45* | 31 | 5 | 43*
Cc1ccccc1N=Nc1c(N)[nH]n(-c2ccccc2)c1=O | 9 | / | 34* | / | / | 43*
COCc1cc(N2CCNC[C@H]2C)ccc1N1C[C@@H](C)O[C@@H](C)C1 | 4 | / | 5 | / | 5 | /
COc1ccc(NC(=O)N(C)C[C@@H]2OCc3cnnn3CCCC(=O)N([C@@H](C)CO)C[C@H]2C)c(OC)c1 | 9 | 2 | -1 | 0 | 6 | /
CCOC(=O)C1=C(C(=O)OCC)C2N(Cc3ccc(C#N)cc3)c3ccccc3[C@@]23C[C@@H](C(=O)OC)N(S(=O)(=O)c2ccccc2)C3=N1 (stereo partly drawn) | -2 | / | -1 | / | 2 | /
CCCCCCCCN1C(=O)[C@@H](CC(=O)N2CCSCC2)C[C@@]2(C(=O)OC)C1=C[C@H](C(C)C)O[C@@H]2C1CC1 | 5 | / | -7 | / | / | /
CCC(C)COC(c1ccccc1)(c1ccccc1)C(Oc1nc(C)cc(C)n1)C(=O)O (stereo not drawn) | -1 | -3 | 31* | 9 | 2 | 35*
CC1=C(O)C(=O)C(C2=C(O)C(=O)C(C)=C(O)C2=O)=C(O)C1=O | 7 | 33 | 40* | -5 | 0 | 38*
